Results: ChEMBL document CHEMBL1938334, “Quinoline tricyclic derivatives. Design, synthesis and evaluation of the antiviral activity of three new classes of RNA-dependent RNA polymerase inhibitors” (Bioorg Med Chem, 2011)

How the values were obtained:
[1] = Cytotoxicity against MDBK cells after 48 to 96 hrs by MTT assay; format: cell-based, Bos taurus; settings: cattle
Outline: (§1)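 MDBK seeded at 6×10^5 and BHK at 1×10^6 cells/mL in MEM-Earle's with L-glutamine, 1 mM pyruvate, kanamycin, plus 10% horse serum (MDBK) or 10% FBS (BHK). Cells were grown at 37 °C, 5% CO2 with serial compound dilutions (DMSO stocks diluted in medium). Viability by MTT after 48–96 h. CC50 was taken by linear regression versus untreated controls; three independent determinations.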

[2] = tested on: Coxsackievirus B5; experiment: Antiviral activity against Human coxsackievirus B5 Ohio-1 infected in african green monkey Vero 76 cells assessed as reduction of virus-induced plaque formation after 3 days using crystal violet staining; format: functional, organism-based; settings: Enterovirus B, Ohio-1, Vero, 72 h
[3] = tested on: Vesicular stomatitis Indiana virus; experiment: Antiviral activity against clinical isolate Vesicular stomatitis Indiana virus infected in african green monkey Vero 76 cells assessed as reduction of virus-induced plaque formation after 2 days using crystal violet staining; format: functional, organism-based; settings: 48 h
[4] = tested on: Human immunodeficiency virus 1; experiment: Antiviral activity against HIV1 3B infected in human MT4 cells assessed as inhibition of virus-induced cytopathogenicity after 4 days by MTT assay; format: functional, organism-based; settings: Human immunodeficiency virus 1, 3B, MT4, 96 h
Outline: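 MT-4 cells (1×10^4 per well) were infected with HIV-1 IIIB at 100 CCID50, m.o.i. 0.01, together with serial compound dilutions. Viability was read by MTT after 4 days at 37 °C. EC50 was taken by linear regression versus untreated controls. Mean of three determinations.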

[5] = tested on: Reovirus sp.; experiment: Antiviral activity against Reovirus type-1 3651 infected in hamster BHK21 cells assessed as inhibition of virus-induced cytopathogenicity after 3 to 4 days by MTT assay; format: functional, organism-based; settings: Reovirus sp., 3651, BHK-21
Outline: (§2)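 Host cells were seeded in 96-well plates at 3×10^4 cells/well (MDBK) or 5×10^4 cells/well (BHK-21) and grown to confluent monolayers overnight. They were infected at m.o.i. 0.01 in maintenance MEM with 0.5% inactivated FBS. Serial compound dilutions were added after 1 h. Viability was read by MTT after 3–4 days at 37 °C. EC50 was taken by linear regression against untreated controls. Mean of three determinations.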

[6] = tested on: Yellow fever virus; experiment: Antiviral activity against Yellow fever virus 17D Stamaril Pasteur J07B01 infected in hamster BHK21 cells assessed as inhibition of virus-induced cytopathogenicity after 3 to 4 days by MTT assay; format: functional, cell-based; settings: Stamaril Pasteur J07B01, BHK-21; outline: as §2
[7] = Antiviral activity against Bovine viral diarrhea virus 1-NADL infected in MDBK cells assessed as inhibition of virus-induced cytopathogenicity after 3 to 4 days by MTT assay; format: functional, cell-based; settings: Bovine viral diarrhea virus isolates and strains; outline: as §2
[8] = Cytotoxicity against african green monkey Vero 76 cells after 48 to 96 hrs by crystal violet staining; format: cell-based; settings: chlorocebus sabaeus
Outline: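 Vero-76 cells were seeded at 4×10^5 cells/mL in D-MEM with L-glutamine, kanamycin and 10% FBS, then exposed to serial compound dilutions at 37 °C, 5% CO2 for 48–96 h. Viability was read by crystal violet staining. 50% cytotoxic concentration by linear regression relative to untreated controls; mean of three independent determinations.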

[9] = tested on: Poliovirus 1; experiment: Antiviral activity against Human poliovirus 1 strain Sabin Chat infected in african green monkey Vero 76 cells assessed as virus-induced reduction of plaque formation after 2 days using crystal violet staining; format: functional, cell-based; settings: Enterovirus C, 48 h
[10] = Cytotoxicity against human MT4 cells after 96 hrs by MTT assay; format: cell-based
Outline: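 Exponentially growing MT-4 cells seeded at 1×10^5 cells/mL in RPMI-1640 with 10% FBS, penicillin and streptomycin. Incubated with serial compound dilutions at 37 °C, 5% CO2 for 96 h; viability by MTT. CC50 by linear regression relative to untreated controls; mean of three independent determinations.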

[11] = tested on: Human alphaherpesvirus 1; experiment: Antiviral activity against Human herpesvirus 1 strain KOS infected in african green monkey Vero 76 cells assessed as reduction of virus-induced plaque formation after 3 days using crystal violet staining; format: functional, organism-based; settings: Human alphaherpesvirus 1, KOS, 72 h
[12] = Cytotoxicity against BHK21 cells after 48 to 96 hrs by MTT assay; format: cell-based, Mesocricetus auratus, BHK-21; settings: hamster; outline: as §1
[13] = tested on: Human orthopneumovirus; experiment: Antiviral activity against Human respiratory syncytial virus A2 infected in african green monkey Vero 76 cells assessed as reduction of virus-induced plaque formation after 5 days using crystal violet staining; format: functional, organism-based; settings: 120 h
[14] = Antiviral activity against Vaccinia virus Lister Elstree infected in african green monkey Vero 76 cells assessed as reduction of virus-induced plaque formation after 3 days using crystal violet staining; format: functional, cell-based; settings: 72 h

Structure (SMILES) | CC50 [1] [µM] | EC50 [2] [µM] | EC50 [3] [µM] | EC50 [4] [µM] | EC50 [5] [µM] | EC50 [6] [µM] | EC50 [7] [µM] | CC50 [8] [µM] | EC50 [9] [µM] | CC50 at 96 h [10] [µM] | EC50 [11] [µM] | CC50 [12] [µM] | EC50 [13] [µM] | EC50 [14] [µM]
c1ccc(-c2ccc(-c3nc4cc5cccnc5cc4[nH]3)cc2)cc1 | ≥ 100 | 3 | > 80 | > 8 | > 20 | > 20 | 60 | 80 | > 80 | 8 | > 80 | 20 | > 80 | > 80
Clc1c2ncccc2cc2nc(C3CCCCC3)[nH]c12 | 73 | 43 | ≥ 100 | > 57 | > 26 | > 26 | 19 | > 100 | 80 | 57 | > 100 | 26 | > 100 | ≥ 100
Oc1ccnc2c(Cl)c3[nH]c(-c4ccccc4)nc3cc12 | > 100 | > 100 | > 100 | > 100 | > 75 | > 75 | > 100 | > 100 | > 100 | > 100 | > 100 | 75 | > 100 | > 100
Clc1c2ncccc2cc2nccnc12 | 6.5 | 50 | > 90 | > 82 | > 70 | > 70 | > 6.5 | 90 | > 90 | 82 | 90 | 70 | > 90 | 57
Oc1ccnc2c(Cl)c3nccnc3cc12 | 63 | > 90 | > 90 | > 42 | > 85 | > 85 | > 63 | 90 | > 90 | 42 | 90 | 85 | > 90 | > 90
Clc1c2ncccc2cc2nc(CBr)c(CBr)nc12 | 20 | > 100 | > 100 | > 16 | > 100 | > 100 | > 20 | > 100 | > 100 | 16 | > 100 | > 100 | > 100 | > 100
Clc1c2ncccc2cc2ncc(-c3ccccc3)nc12 | > 100 | > 100 | > 100 | > 100 | > 100 | > 100 | 18 | > 100 | > 100 | > 100 | > 100 | > 100 | > 100 | > 100
Clc1c2ncccc2cc2nc(-c3ccccc3)c(-c3ccccc3)nc12 | > 100 | > 100 | > 100 | > 100 | > 100 | > 100 | > 100 | > 100 | > 100 | > 100 | > 100 | > 100 | > 100 | > 100
CCc1nc2cc3cccnc3c(Cl)c2[nH]c1=O | 75 | > 100 | 35 | > 51 | 36 | > 95 | 6.5 | 100 | > 100 | 51 | > 100 | 95 | 18 | > 100
CC(C)c1nc2cc3cccnc3c(Cl)c2[nH]c1=O | 100 | > 100 | 62 | > 48 | 47 | > 100 | 5 | > 100 | > 100 | 48 | > 100 | > 100 | 38 | > 100
CCOC(=O)C(C)c1nc2cc3cccnc3c(Cl)c2[nH]c1=O (configuration not stated) | > 100 | > 100 | ≥ 100 | > 59 | > 100 | > 100 | 19 | > 100 | ≥ 100 | 59 | ≥ 100 | > 100 | > 100 | > 100
O=c1[nH]c2c(Cl)c3ncccc3cc2nc1-c1ccccc1 | > 100 | > 100 | 100 | > 61 | 100 | > 100 | 5 | > 100 | > 100 | 61 | > 100 | > 100 | > 100 | 39
CC(C)c1nc2c(Cl)c3ncccc3cc2[nH]c1=O | > 100 | > 100 | > 100 | > 100 | > 100 | > 100 | 100 | > 100 | > 100 | 100 | > 100 | > 100 | > 100 | > 100
